How the values were obtained:
L1210 [1] = experiment: Inhibitory concentration against growth of murine L1210 cells at 96 hours; type: functional, cell-based; settings: Mus musculus, L1210, 96 h
Method in brief: (§1)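 Proliferation of murine leukemia L1210 cells measured after 48 h or 96 h exposure. IC50 reported as the mean of at least two experiments. Variation from the mean was typically 10–25% for the 96-h values.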

L1210 [2] = experiment: Ratio of intracellular concentration to that of treatment concentration in L1210 cells; type: functional, Mus musculus
L1210 [3] = experiment: Intracellular concentration was determined in murine L1210 cells after treatment with 100 uM compound for 48 h; type: functional, cell-based; settings: Mus musculus
Method in brief: (§2)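 Murine leukemia L1210 cells exposed to the compound, 48 h unless another time is indicated. Intracellular level measured as pmol/10^6 cells. Converted to concentration using about 1 µL volume per 10^6 untreated cells.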

L1210 [4] = experiment: Ability to compete with [3H]SPD for the polyamine transport apparatus in L1210 cells; type: functional, cell-based, Mus musculus
[5] = Iron clearing efficiency in bile-duct-cannulated rodents following a subcutaneous dosage of 300 umol/kg; type: functional
Method in brief: (§3)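 Bile-duct-cannulated rats given a subcutaneous dose of 300 µmol/kg, equivalent in iron-binding capacity to 450 µmol/kg of the 3:1 ligands. Chelator-induced iron excretion measured in both bile and urine. Bile collected as multiple samples to follow excretion kinetics.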

L1210 [6] = experiment: Intracellular concentration was determined in murine L1210 cells after treatment with 100 uM compound for 4 hrs; type: functional, cell-based; settings: Mus musculus; method in brief: as §2
L1210 [7] = experiment: Inhibitory concentration against growth of murine L1210 cells at 48 hours; type: functional, cell-based; settings: Mus musculus, L1210, 48 h; method in brief: as §1
[8] = Iron clearing efficiency in bile of rodents following a subcutaneous dosage of 300 umol/kg; type: functional; method in brief: as §3
[9] = Iron clearing efficiency in urine of rodents following a subcutaneous dosage of 300 umol/kg; type: functional; method in brief: as §3
L1210 [10] = experiment: Intracellular concentration was determined in murine L1210 cells after treatment with 100 uM compound for 48 hrs; type: functional, cell-based; settings: Mus musculus; method in brief: as §2
[11] = Iron clearing efficiency in bile of rodents following a subcutaneous dosage of 450 umol/kg; type: ADME; settings: rodentia, in vivo, sc
Method in brief: (§4)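 Bile-duct-cannulated rat model. Drug given sc at 450 µmol/kg, set for equivalent iron-binding capacity. Chelator-promoted iron excretion measured in both bile and urine. Multiple bile samples collected, so the kinetics of iron excretion could be followed.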

[12] = Iron clearing efficiency in bile-duct-cannulated rodents following a subcutaneous dosage of 450 umol/kg; type: ADME; settings: rodentia, in vivo, sc; method in brief: as §4
L1210 [13] = experiment: Intracellular concentration was determined in murine L1210 cells after treatment with 50 uM compound for 48 h; type: functional, cell-based; settings: Mus musculus
Method in brief: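 Murine leukemia L1210 cells exposed to compound for 48 h unless otherwise indicated. Intracellular concentration expressed as pmol/10^6 cells; 10^6 untreated cells taken as about 1 µL volume. Mean of at least two or three experiments, variation typically less than 10%.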

[14] = Iron clearing efficiency in urine of rodents following a subcutaneous dosage of 450 umol/kg; type: ADME; settings: rodentia, in vivo, sc; method in brief: as §4
L1210 [15] = experiment: Intracellular concentration was determined in murine L1210 cells after treatment with 0.2 uM compound for 48 h; type: functional, cell-based; settings: Mus musculus; method in brief: as §2
[16] = Iron clearing efficiency in bile-duct-cannulated rodents following a subcutaneous dosage of 450 umol/kg (iron excretion delayed until ~18 hours after administration); type: functional
L1210 [17] = experiment: Intracellular concentration was determined in murine L1210 cells after treatment with 30 uM compound for 48 h; type: functional, cell-based; settings: Mus musculus; method in brief: as §2

Compound | IC50 (L1210 [1]) [µM] | Ratio (L1210 [2]) | Concentration (pmol/10E6 cells) (L1210 [3]) | Ki (L1210 [4]) [µM] | Efficiency [5] [%] | Concentration (pmol/10E6 cells) (L1210 [6]) | IC50 (L1210 [7]) [µM] | Efficiency [8] [%] | Efficiency [9] [%] | Concentration (pmol/10E6 cells) (L1210 [10]) | Efficiency [11] [%] | Efficiency [12] [%] | Concentration (pmol/10E6 cells) (L1210 [13]) | Efficiency [14] [%] | Concentration (pmol/10E6 cells) (L1210 [15]) | Efficiency [16] [%] | Concentration (pmol/10E6 cells) (L1210 [17])
FC(F)(F)CNCCCNCCCCNCCCNCC(F)(F)F | > 100 | <0.2 | < 20 |  |  |  |  |  |  |  |  |  |  |  |  |  | 
C[C@]1(C(=O)O)CSC(c2ccc(OCCCCNCCCNCCCN)cc2O)=N1 | 40 | 0.7 |  | 73 | 9.2 | 71 | 40 | 99 | 1 |  |  |  |  |  |  |  | 
CCOC(=O)[C@@]1(C)CSC(c2ccc(OCCCCNCCCNCCCN)cc2O)=N1 | 1.5 |  |  | 5.7 | 13.6 | 2980 | 1.5 | 97 | 3 | 947 |  |  |  |  |  |  | 
COC(=O)c1ccc(C(=O)NCCCNCCCCNCCCN)cc1 | > 100 | 4.3 |  | 3.1 |  |  | > 100 |  |  | 430 |  |  |  |  |  |  | 
Cc1c(O)c(=O)ccn1C [DEFERIPRONE] | 55 | 0.02 |  | > 500 |  |  | 46 |  |  |  | 74 | 2.2 | 1 | 26 |  |  | 
Cc1c(O)c(=O)ccn1CCCNCCCCNCCCN |  | 1950 |  | 3.7 |  |  | 0.2 |  |  |  | 53 | 1.8 |  | 47 | 390 | <0.5 | 
C[C@]1(C(=O)O)CSC(c2ccc(O)cc2O)=N1 [DEFERITRIN] | 20 | <0.5 | < 50 | > 500 | 1.1 |  | 19 | 93 | 7 |  |  |  |  |  |  |  | 
CCNCCCNCCCCNCCCNCC [BIS(ETHYL)SPERMINE] |  | 13.3 |  |  |  |  |  |  |  |  |  |  |  |  |  |  | 400
NCCCNCCCCNCCCNC(=O)c1ccc(C(=O)O)cc1 | > 100 | <0.7 | < 70 | 27 |  |  | > 100 |  |  |  |  |  |  |  |  |  | 

From ChEMBL document CHEMBL1144451, “Polyamine-vectored iron chelators: the role of charge” (J Med Chem, 2005)
